Bioassay records deposited in PubChem BioAssay by Sanford-Burnham Center for Chemical Genomics.
Hits are enriched below; roughly 2.3% of the tested compounds scored in any of these assays.
DNMT1 block: DNMT1 (human) enzyme inhibition. AID 588458. 0.83% of 360,000 active. DNMT1 molecular beacon, Hinp1I cleavage, fluorescence. P26358. inhibition (reported as % activation of signal), % at 10 µM; in the data active = inhibition above about 50%
Rpn11 inh: Rpn11 (human) deubiquitinase inhibition. O00487. human 26S proteasome, Ub4-pepOG fluorescence polarization; 20S core pre-blocked with epoxomicin. inhibition, % at 20 µM. 0.59% of 360,000 active. AID 588493;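 active = inhibition at 20 µM, scaled to each plate's controls, above about 33%, limit read from the data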
Target sequence (O00487 whole entry, looked up): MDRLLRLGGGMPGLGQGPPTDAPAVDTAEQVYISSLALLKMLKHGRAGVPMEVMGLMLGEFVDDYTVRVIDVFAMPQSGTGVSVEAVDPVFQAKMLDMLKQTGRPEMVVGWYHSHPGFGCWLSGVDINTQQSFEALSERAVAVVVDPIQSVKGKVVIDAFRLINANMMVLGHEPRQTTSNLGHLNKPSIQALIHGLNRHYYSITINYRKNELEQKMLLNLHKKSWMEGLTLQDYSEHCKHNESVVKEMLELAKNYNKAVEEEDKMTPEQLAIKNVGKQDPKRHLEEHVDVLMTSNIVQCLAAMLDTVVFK
Scp1 inh: inhibitors of human Scp-1 phosphatase; Q9GZU7; AID 493091; 0.88% of 340,000 active; inhibition, % at 20 µM; Recombinant Scp1, phosphopeptide, malachite green phosphate absorbance;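 active = inhibition above about 50% at 20 µM, limit read from the data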
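Test system: SCP-1 phosphatase catalytic domain, residues 76-261; measured by: colorimetric phosphate reagent with accelerator and stabiliser, absorbance at 630 nm; timing: enzyme reaction 45 min at room temperature, colour 5 min, stabilisation 30 min; also added: Phosphorylated 17-residue peptide substrate; compound dosing: one concentration, 20 µM, with 1.0% DMSO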
SUMO1 PPI mod: SUMO1-SIM interaction modulation. P63165. SUMO1 binding to a labelled peptide, TR-FRET, 1 h. inhibition, % at 20 µM. 0.33% of 360,000 active. AID 602429; in the data active = inhibition above about 37%
Target sequence (P63165 whole entry, looked up): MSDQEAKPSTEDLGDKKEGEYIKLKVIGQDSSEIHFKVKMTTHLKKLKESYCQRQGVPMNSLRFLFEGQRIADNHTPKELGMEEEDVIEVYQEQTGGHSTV
LMPTP block: LMPTP (human) inhibition; P24666; 0.22% of 360,000 active; inhibition, % at 20 µM; AID 651560; recombinant LMPTP-A, OMFP fluorogenic substrate, fluorescence intensity;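 active = compounds that cut the enzyme signal by at least half of the control window in the single-dose screen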
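material = LMPTP-A | quantity = 0.625 nM enzyme | reagent = OMFP substrate, 400 µM final | buffer or medium = Bis-Tris pH 6.0, DTT, detergent | detection = endpoint fluorescence intensity from OMFP dephosphorylation | dosing = single 20 µM dose | read-out basis = % inhibition relative to no-enzyme and uninhibited control wells | control set = no-enzyme and uninhibited controls | timing = 50 min at room temperature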
STEP block: inhibitors of human striatal-enriched phosphatase STEP; 0.25% of 360,000 active; recombinant STEP, OMFP fluorogenic substrate, fluorescence; inhibition, % at 20 µM; AID 588621; P54829;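 active = inhibition at 20 µM, scaled per plate between control wells, above about 37%, limit read from the data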
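Material: STEP (striatal-enriched tyrosine phosphatase) enzyme, cell-free | Medium: 50 mM Bis-Tris pH 6.0 with 2.5 mM DTT and 0.005% Tween 20 | Read-out: Percent inhibition scaled to no-enzyme and uninhibited-enzyme controls, plate-pattern corrected | Signal: Fluorescence read at 480 nm ex / 540 nm em | Times: 20 min reaction, room temperature, in the dark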
Scp1 confirm: Scp-1 (human) inhibition, single-dose confirmed; shares compounds with Scp1 inh; recombinant SCP-1 catalytic domain, phosphate release, malachite green absorbance; inhibition, % at 20 µM; 61% of 2,500 active
MG interference: interferes with malachite green readout, flagging false Scp-1 hits | AID 540313 | shares compounds with Scp1 inh | 2,500 tested, under 10 active | apparent inhibition (interference), % at 20 µM | Colorimetric interference counterscreen, malachite green absorbance 630 nm;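 also: compounds added after enzyme reaction finished so only phosphate colour detection is probed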
Scp1 DSF: binds human Scp-1, shifting its melting temperature. Recombinant SCP1, Sypro Orange thermal shift Tm. 25% of 1,500 active. AID 540329. thermal shift relative to vanadate control, % at 40 µM. shares compounds with Scp1 inh;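 active = substances whose mean melting-temperature shift, as a percentage of the reference inhibitor's shift, reaches about 5.3%, limit read from the data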
Numbers stand for hits; 0 = inactive; - = not tested or not shown.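 The calls were made as follows, unless noted: active = inhibition of at least 30% at 20 µM; inactive = the rest.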

SMILES	DNMT1 block	Rpn11 inh	Scp1 inh	SUMO1 PPI mod	LMPTP block	STEP block	Scp1 confirm	MG interference	others
Cc1nc2ccc(NC(=O)NCCCO)cc2s1	0	0	0	0	0	0	-	-
O=C(COc1ccccc1)NCc1ccco1	0	0	0	0	0	0	-	-
O=[N+]([O-])c1ccc(Cl)c(-c2ccc(/C=N/n3cnnc3)o2)c1	0	0	62.2	0	0	0	52.2	0	Scp1 DSF=0
C[n+]1ccccc1/C=C/c1ccc(C#N)cc1	0	0	99.0	0	0	0	89.3	0	Scp1 DSF=0
O=C(COc1ccc(-n2cnnn2)cc1)Nc1cccc(Cl)c1Cl	0	0	69.0	0	0	0	67.5	0	Scp1 DSF=0
COc1ccc(S(=O)(=O)N2CCCC2CNC(=O)C(=O)Nc2ccc(C)cc2)cc1 (stereo unspecified)	0	0	0	0	0	0	-	-
CN(C)C=NC(=O)c1cc(C(=O)c2ccc(Cl)cc2Cl)c[nH]1	0	0	0	0	0	0	-	-
COc1cc(-c2c(NC(=O)c3ccco3)oc3ccccc3c2=O)cc(OC)c1OC	0	0	0	0	0	0	-	-
Cc1ccc2[nH]c(O)c(N=NC(=O)c3ccc(NS(=O)(=O)c4cccs4)cc3)c2c1	0	0	100	0	0	58	58	0	Scp1 DSF=0
COC(=O)c1ccc(C)c(NC(=O)CCSc2ccc(C)cc2)c1	0	0	0	0	0	0	-	-
CCCCOc1ccc(CNC(=O)NS(=O)(=O)c2ccc(OCC(C)C)cc2)cc1	0	0	52.3	0	0	0	39.0	0	Scp1 DSF=0
C[N+]1=C2CCCCCN2C(O)(c2ccccc2)C1 (stereo unspecified)	0	0	96	0	0	0	94	0	Scp1 DSF=0
Clc1c(Cl)c(Cl)c2n[nH]nc2c1Cl	0	0	0	0	0	0	-	-
COC(=O)c1cc(Br)c(N)cc1OC	0	0	0	0	0	0	-	-
CCN(C(=O)CSc1cc(C)c2cccc(C)c2n1)C1CCS(=O)(=O)C1 (stereo unspecified)	0	0	0	0	0	0	-	-
CC(C)(C)c1ccc2c(c1)OC(C(=O)N/N=C/c1ccc([N+](=O)[O-])o1)CO2 (stereo unspecified)	0	0	107.5	0	0	0	64.2	0	Scp1 DSF=0
CCN(CC)S(=O)(=O)c1ccc(C)c(NC(=O)COC(=O)CCC(=O)c2cccs2)c1	0	0	0	0	0	0	-	-
COc1ccc(Cl)cc1NC(=O)CSc1sc2c(O)cc(=O)[nH]c2c1C#N	0	0	0	0	0	0	-	-
N#C/C(=C\c1c(N2CCOCC2)nc2ccccn2c1=O)S(=O)(=O)c1ccccc1	0	0	54	0	0	0	0	0
Cc1ccc(S(=O)(=O)N2CCCC2C(=O)OCc2ccccc2)cc1 (stereo unspecified)	0	0	0	0	0	0	-	-
N[C@@H](C(=O)N[C@@H]1C(=O)N2C(C(=O)O)=C(Cl)CS[C@H]12)c1ccccc1	0	0	57	0	0	0	60	0	Scp1 DSF=7.4
Cc1ccc(F)c(S(=O)(=O)NC(=O)C2(C)CCN2C(=O)Cc2ccccc2)c1 (stereo unspecified)	0	0	-	0	0	0	-	-
O=C(NCCN1CCOCC1)C1CCC(CNS(=O)(=O)c2ccc(Cl)cc2)CC1 (stereo unspecified)	0	0	0	0	0	0	-	-
COc1ccc(S(=O)(=O)NCc2ccncc2)cc1OC	0	0	0	0	0	0	-	-
COc1cc(OC)c2ccc(=O)oc2c1C(CC(=O)N1CCCC(C)C1)c1ccc2c(c1)OCO2 (stereo unspecified)	0	0	55.6	0	0	0	54.1	0	Scp1 DSF=0
CCOc1ccccc1N1CC(C(=O)Nc2c(C)n(C)n(-c3ccccc3)c2=O)CC1=O (stereo unspecified)	0	0	0	0	0	0	-	-
